# Screening results as filed in PubChem.
# Shown are actives, neighbours in structure and some others; about 1.8% of the full set was active somewhere.
# TbMetRS inhib: T. brucei MetRS inhibitors, primary screen, biochemical, luminescence | methionyl-tRNA synthetase (Trypanosoma brucei brucei) | purified T. brucei MetRS, ATP depletion, Kinase-Glo luminescence | inhibition, % at 11.9 µM | 0.4% of 360,000 active;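 active = inhibition above a per-plate cutoff of the control wells' mean inhibition plus 3 SD, cut at about 5.5% in these data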;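 note: 0% = DMSO wells median and 100% = median of wells with control inhibitor compound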
#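 Dosing: 11.9 µM compound single dose, 0.9% DMSO; Assay system: purified T. brucei MetRS enzyme; Measured by: Kinase-Glo luciferase luminescence reporting remaining unconsumed ATP; Schedule: 15 min plus 2 h at 25 °C.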
# Rev-erbA mod: modulators of Rev-erb alpha DNA binding, primary screen, biochemical, FITC-DNA, fluorescence polarization, uHTS; Rev-erbα–FITC-DNA binding, 90 min; activity, % at 10 µM; 0.79% of 370,000 active;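 active = activity above about 14%, limit read from the data; passing the limit was not always enough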;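 note: 0% = DMSO wells with 35 nM protein and 100% = DMSO wells with 750 nM protein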
# PG9 binder: binders of HIV-1 gp120 antibody PG9, primary screen, biochemical, TR-FRET; TR-FRET gp120-PG9 antibody binding; 0.43% of 360,000 active; HIV-1 gp120 / PG9 antibody interaction; inhibition, % at 6.7 µM; in the data active = inhibition above about 8.5%
# Rin1-Abl PPI inh: inhibitors of Rin1-Abl protein binding, primary screen, biochemical, TR-FRET; Tyrosine-protein kinase ABL1 (Homo sapiens) + Ras and Rab interactor 1 (Homo sapiens), …; inhibition, % at 7.35 µM; 0.4% of 360,000 active; in the data active = inhibition above about 5%, passing the limit was not always enough
# Target sequence (P00519 whole entry, looked up): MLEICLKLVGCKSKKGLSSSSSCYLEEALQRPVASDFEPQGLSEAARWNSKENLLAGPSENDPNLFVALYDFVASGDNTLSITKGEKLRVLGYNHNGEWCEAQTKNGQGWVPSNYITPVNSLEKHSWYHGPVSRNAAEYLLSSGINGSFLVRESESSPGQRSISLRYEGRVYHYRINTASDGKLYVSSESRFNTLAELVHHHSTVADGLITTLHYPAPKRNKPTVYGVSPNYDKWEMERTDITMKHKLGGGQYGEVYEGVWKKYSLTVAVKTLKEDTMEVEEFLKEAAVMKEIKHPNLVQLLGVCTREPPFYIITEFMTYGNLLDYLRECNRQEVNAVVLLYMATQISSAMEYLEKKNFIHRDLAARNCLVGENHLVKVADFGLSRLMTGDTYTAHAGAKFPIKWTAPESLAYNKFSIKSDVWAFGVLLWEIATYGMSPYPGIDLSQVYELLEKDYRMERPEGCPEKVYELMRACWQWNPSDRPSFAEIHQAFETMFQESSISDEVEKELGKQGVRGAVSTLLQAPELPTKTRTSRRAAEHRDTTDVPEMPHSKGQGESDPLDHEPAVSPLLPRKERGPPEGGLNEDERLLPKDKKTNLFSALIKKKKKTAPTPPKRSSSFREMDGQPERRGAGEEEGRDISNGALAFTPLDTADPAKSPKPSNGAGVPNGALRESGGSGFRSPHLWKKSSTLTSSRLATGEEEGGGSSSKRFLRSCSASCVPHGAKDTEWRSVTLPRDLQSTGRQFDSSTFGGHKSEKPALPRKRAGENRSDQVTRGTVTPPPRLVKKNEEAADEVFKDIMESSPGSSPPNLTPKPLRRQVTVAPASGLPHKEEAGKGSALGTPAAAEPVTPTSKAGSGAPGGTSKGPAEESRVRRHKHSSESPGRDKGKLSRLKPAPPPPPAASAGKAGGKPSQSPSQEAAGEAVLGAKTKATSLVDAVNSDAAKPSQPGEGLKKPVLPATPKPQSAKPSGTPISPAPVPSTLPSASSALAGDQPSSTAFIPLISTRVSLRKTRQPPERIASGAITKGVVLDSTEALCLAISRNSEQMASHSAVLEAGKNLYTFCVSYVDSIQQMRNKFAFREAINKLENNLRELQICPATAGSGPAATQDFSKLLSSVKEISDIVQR
# Target sequence (Q13671 whole entry, looked up): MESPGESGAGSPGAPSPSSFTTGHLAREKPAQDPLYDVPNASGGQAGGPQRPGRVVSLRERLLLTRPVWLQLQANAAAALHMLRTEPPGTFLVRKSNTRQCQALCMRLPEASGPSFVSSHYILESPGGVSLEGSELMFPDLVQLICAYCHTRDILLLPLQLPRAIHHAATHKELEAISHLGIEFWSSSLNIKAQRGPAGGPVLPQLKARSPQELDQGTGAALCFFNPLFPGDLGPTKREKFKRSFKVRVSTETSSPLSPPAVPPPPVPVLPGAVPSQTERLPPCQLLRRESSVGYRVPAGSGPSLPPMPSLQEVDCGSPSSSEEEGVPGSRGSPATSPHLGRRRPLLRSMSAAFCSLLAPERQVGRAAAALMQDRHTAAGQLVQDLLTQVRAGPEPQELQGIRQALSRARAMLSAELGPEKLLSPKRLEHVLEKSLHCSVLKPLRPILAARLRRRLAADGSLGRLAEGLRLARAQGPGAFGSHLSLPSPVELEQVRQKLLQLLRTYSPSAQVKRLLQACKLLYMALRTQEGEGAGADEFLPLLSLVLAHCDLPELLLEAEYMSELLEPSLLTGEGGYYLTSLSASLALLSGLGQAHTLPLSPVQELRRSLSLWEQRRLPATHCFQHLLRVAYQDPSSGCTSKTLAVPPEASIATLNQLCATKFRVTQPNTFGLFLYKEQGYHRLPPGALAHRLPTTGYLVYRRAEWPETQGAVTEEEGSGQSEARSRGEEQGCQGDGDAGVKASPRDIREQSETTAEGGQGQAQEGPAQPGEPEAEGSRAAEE
# PG9 bind confirm: binders of anti-gp120 antibody PG9, confirmation, biochemical, TR-FRET. inhibition, % at 6.7 µM. TR-FRET PG9 antibody binding. shares compounds with PG9 binder. 90% of 1,500 active. AID 651571, 2012; in the data active = inhibition above about 9%
# PGV04 Ab binding: binders of control antibody PGV04, counter-screen for PG9 antibody binder project, biochemical, TR-FRET, distinct HIV envelope site | shares compounds with PG9 binder | TR-FRET PGV04 antibody-gp120 binding | inhibition, % at 6.7 µM | 95% of 1,500 active | AID 651604, 2012; in the data active = inhibition above about 9.5%
# An asterisk follows results filed as active; · = no result shown.
SMILES,TbMetRS inhib,Rev-erbA mod,PG9 binder,Rin1-Abl PPI inh,PG9 bind confirm,PGV04 Ab binding
N#Cc1c(-c2ccco2)nc(SCC(=O)Nc2cccc(Cl)c2)[nH]c1=O,0,-3,15*,-137,28*,32*
Cc1cc(N2C(=O)C(O)=C(C(=O)c3ccc(C)o3)C2c2cccs2)no1 (configuration not stated),-2,2,9.6*,0,17*,25*
COc1cccc(C2/C(=C(\O)c3ccc(OC)c(OC)c3)C(=O)C(=O)N2c2cc(C)on2)c1 (configuration not stated),0,1,14*,-4,25*,34*
CCOc1c(N2CCOCC2)cnn(C)c1=O,·,1,·,·,·,·
CCCCCCCC(=O)CC[C@@H]1[C@@H](C/C=C\CCCC(=O)O)[C@@H](O)C[C@H]1O,·,2,·,·,·,·
CCOc1ccc(C(=O)Nc2ccc(NC(=O)c3ccco3)c(Cl)c2)cc1Br,0,11,36*,-21,32*,44*
Cn1c(NC2=NC3(CCCC3)C3=C(CCCC3=O)N2)nc2ccccc21,·,-9,·,·,·,·
CCc1nc2sc3c(c2c(=S)[nH]1)CC(C)(C)OC3,2,-3,5,1,·,·
Cc1cc(N2C(=O)C(O)=C(C(=O)c3cc4ccccc4o3)C2c2cccs2)no1 (configuration not stated),0,0,9.3*,-2,28*,46*
Cc1cc(=O)oc2cc(NC(=O)C(C)Oc3cccc(Cl)c3)ccc12 (configuration not stated),0,13,10.0*,-3,12*,19*
CC(C)(C)CNC(=O)c1cc2c(Br)ccc(Br)c2nc1N,-1,11,10.0*,·,7,14*
CC1(C)Cc2c(C#N)c(SCC(=O)c3ccccc3)nc(N3CCOCC3)c2CO1,0,-5,42*,-10,9.3*,86*
COc1ccc(Br)cc1-c1nc(CCl)cs1,-1,6,10*,-79,16*,20*
COCCn1c(=NC(=O)c2sc3ccccc3c2Cl)sc2cc(S(N)(=O)=O)ccc21,-2,-5,18*,-20,24*,35*
Cc1ccc(C(=O)N2CCCC(CCC(=O)N3CCN(c4ccccn4)CC3)C2)cn1 (configuration not stated),0,-4,-1,1,·,·
Cc1nn(-c2ccc(Br)cc2)c(=O)c2ccccc12,0,0,0,-3,·,·
C#CCNC(=O)c1cc2c(Br)ccc(Br)c2nc1N,-1,4,17*,·,18*,22*
COC(=O)c1c(NC(=O)C2C3C=CC(CC3)C2C(=O)O)sc(C)c1C (configuration not stated),0,-2,0,1,·,·
C#CCNC(=O)c1cnn(-c2ccccc2)c1N,·,1,·,·,·,·
CSc1nc(N)nc(SCC(=O)c2ccccc2)c1C#N,-1,12,5,0,·,·
CS(=O)(=O)c1ccc2nc(NC(=O)Nc3ccccc3F)sc2c1,2,23,33*,1,27*,46*
Cc1cn(-c2ccc(Br)cc2)[nH]c1=O,0,-3,10.0*,-1,19*,21*
O=C(CSc1nc2ccccc2o1)Nc1nc2ccc(Br)cc2s1,-1,4,1,-3,·,·
N#CCC[C@H]1CC[C@]2(CCCN(c3ccccc3)C2)O1,·,-4,·,·,·,·
CSc1nc2sc3c(c2c(=S)[nH]1)CC(C)(C)OC3,0,-2,12*,-6,44*,73*
CCOC(=O)C1(Cc2ccccc2)CCN(Cc2ccccc2[N+](=O)[O-])CC1,·,-8,·,·,·,·
Cc1cc(=O)n2c(C(=O)Nc3ccc(C(=O)OC(C)C)cc3)c(C(=O)Nc3ccccc3)sc2n1,0,18,12*,-2,22*,31*
